Efflux pump mplx: inhibitors of Candida antifungal efflux pumps expressed in yeast; S. cerevisiae Candida pump triplex, Nile Red efflux; inhibition, % at 10 µM; hit rate 0.44% among 330,000; AID 485275;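 active = plate passing quality check with inhibition over a set limit, or well fluorescence over plate mean plus 4 SD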;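 also: Nile Red retained in pooled yeast measured as flow cytometry median fluorescence; 0% = buffer negative control and 100% = Enniatin B positive control; higher means more Nile Red kept so more efflux inhibition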
AHR act: human AHR activation; hit rate 2.5% among 320,000; P35869; activation, % at 5 µM; AHR-responsive luciferase reporter cells, luminescence; in the data active = activation above about 47%;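 also: 0% = vehicle wells and 100% = reference agonist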
Target sequence (P35869 whole entry, looked up): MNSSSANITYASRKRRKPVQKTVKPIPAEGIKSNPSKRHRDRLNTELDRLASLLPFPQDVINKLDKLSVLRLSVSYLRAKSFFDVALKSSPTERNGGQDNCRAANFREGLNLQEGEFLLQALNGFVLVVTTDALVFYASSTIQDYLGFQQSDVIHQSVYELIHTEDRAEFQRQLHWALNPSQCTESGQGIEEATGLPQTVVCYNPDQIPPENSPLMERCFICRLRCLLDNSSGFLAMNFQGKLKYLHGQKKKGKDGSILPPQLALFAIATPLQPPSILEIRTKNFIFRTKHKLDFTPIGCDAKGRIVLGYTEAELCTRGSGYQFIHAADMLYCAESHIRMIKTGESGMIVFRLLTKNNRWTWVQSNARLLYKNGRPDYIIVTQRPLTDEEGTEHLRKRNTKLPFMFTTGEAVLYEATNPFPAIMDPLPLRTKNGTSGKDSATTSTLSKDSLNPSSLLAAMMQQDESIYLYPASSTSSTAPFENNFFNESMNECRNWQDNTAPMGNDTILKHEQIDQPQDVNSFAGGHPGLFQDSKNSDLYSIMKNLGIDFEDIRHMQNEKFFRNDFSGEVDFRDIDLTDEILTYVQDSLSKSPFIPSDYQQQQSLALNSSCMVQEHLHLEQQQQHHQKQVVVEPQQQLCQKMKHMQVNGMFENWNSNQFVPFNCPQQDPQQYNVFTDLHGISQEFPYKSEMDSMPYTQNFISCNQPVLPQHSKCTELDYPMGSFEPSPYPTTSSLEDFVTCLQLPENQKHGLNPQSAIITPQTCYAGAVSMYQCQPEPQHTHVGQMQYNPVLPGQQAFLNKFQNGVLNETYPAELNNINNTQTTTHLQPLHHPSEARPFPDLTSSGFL
SMARCA2 activ: SMARCA2 function activation, primary screen. MG213 cells, MMTV-luciferase reporter, dexamethasone, overnight. activation, % at 9.1 µM. hit rate 1% among 370,000. AID 652017; in the data active = activation above about 7.8%;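 also: 0% = vehicle wells and 100% = reference activator wells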
TbMetRS inhib: blocks T. brucei methionyl-tRNA synthetase activity. purified T. brucei MetRS, ATP depletion, Kinase-Glo luminescence. inhibition, % at 11.9 µM. hit rate 0.4% among 360,000. AID 624268;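 active = inhibition above a per-plate cutoff of the control wells' mean inhibition plus 3 SD, cut at about 5.5% in these data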;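 also: 0% = DMSO wells median and 100% = median of wells with control inhibitor compound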
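assay system = parasite MetRS enzyme | timing = 15 min preincubation, 2 h reaction, all 25 °C | evaluation = percent inhibition relative to median high and low control wells | medium = HEPES buffer containing pyrophosphatase, BSA, spermine, DTT | compound = single dose, 11.9 µM final nominal, 0.9% final DMSO | detection = Kinase-Glo luminescence, ATP depletion format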
H9c2 TAG inh: reduces triacylglycerol accumulation in H9c2 cells; Nile Red lipid (TAG) fluorescence; cells loaded with 200 µM oleic acid; inhibition, % at 12.5 µM; hit rate 0.66% among 230,000;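 active = pattern-corrected inhibition of lipid staining of at least 50% with the nuclear-stain viability signal not falling by more than 50%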;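 also: 0% = DMSO wells and 100% = triacsin C control wells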
SMARCA2 act conf: confirmation of SMARCA2 (BRM) function activators. shares compounds with SMARCA2 activ. MG213 cells, MMTV-luciferase with dexamethasone, luminescence, overnight; MG213 cells expressing E1A, Rb sequestered; DMSO wells 0%, reference activator 100%. activation, % at 9.1 µM. hit rate 30% among 3,500. AID 652260;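 active = activation above its plate's cutoff, the mean activation of tested wells plus 3 SD, cut at about 7.9% in these data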
VP16 Luc act: GAL4-VP16 reporter activation counter-screen; shares compounds with SMARCA2 activ; HEK293 GAL4-VP16 pG5luc reporter, luciferase luminescence; scaled: DMSO wells 0%, SAHA wells 100%; activation, % at 9.1 µM; hit rate 41% among 3,500;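 active = activation above the solvent-only control well mean plus 3 SD, averaged across control plates, cut at about 5.2% in these data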
Starred values were filed as active, the others as inactive; . = not tested or not shown. Rows were chosen to be rich in hits. Some 4.1% of all compounds tested hit in one or more screens of this group.

SMILES | Efflux pump mplx | AHR act | SMARCA2 activ | TbMetRS inhib | H9c2 TAG inh | SMARCA2 act conf | VP16 Luc act
O=C(NCc1ccccc1)c1ccc2ccccc2n1 | 0 | 5 | 0 | 0 | . | . | .
Cc1ccccc1NC(=S)N/N=C1\CC(C)(C)Oc2ccc(O)cc21 | 0 | 17 | -1 | -1 | 2 | . | .
Cc1cccc(NC(=S)NNC(=O)c2csc(C)c2)c1 | 0 | 1 | 9.2* | 0 | . | 8.0* | 7.5*
COc1ccccc1CCC[C@H](CCS(=O)(=O)C(C)C)CC1CCCCC1 | . | . | -3 | . | . | . | .
CCOc1cc(/C=C2\CN(CC)C/C(=C\c3ccc(O)c(OCC)c3)C2=O)ccc1O | 0 | 1 | 10* | -1 | . | -7 | -3
Nc1ccc2c(c1)C(=O)c1ccccc1C2=O | 0 | 29 | 12* | 0 | -6 | 9.1* | 9.0*
Cn1c(SCC(=O)Nc2ccc(S(=O)(=O)Nc3nccs3)cc2)nc2sc3c(c2c1=O)CCCC3 | . | . | 11* | . | . | 3 | 1
COC(=O)[C@H](CC(C)C)N(Cc1cn(CC2CCCCC2)nn1)S(=O)(=O)c1ccccc1Br | . | . | 0 | . | . | . | .
O=Cc1cscc1[B-](F)(F)F | . | . | 5 | . | . | . | .
c1ccc(-c2nnnn2-c2ccccc2)cc1 | 0 | . | -2 | 0 | . | . | .
CCOc1ccc(NC(=O)Nc2cccc(C(=O)O)c2)cc1 | 0 | -12 | 11* | -1 | -2 | 7 | 9.3*
COc1cccc(C(C(=O)NC(C)(C)C)N(Cc2ccco2)C(=O)CCC(=O)Nc2cc(C)on2)c1OC (stereo not drawn) | 0 | -1 | -2 | -1 | 4 | . | .
CCC(C(=O)Nc1ccc2c(c1)OCCO2)n1nnc2ccccc2c1=O (stereo not drawn) | 0 | 5 | 8.7* | 0 | . | 2 | 6.1*
COc1cc2c(cc1OC)C(c1cc3cc4c(cc3[nH]c1=O)OCO4)N(C(=O)C1CC1)CC2 (stereo not drawn) | 0 | 1 | -2 | -1 | . | . | .
COc1cccc(NC(=O)CSc2nc3ccccc3c(=O)n2Cc2cccs2)c1 | -13 | 3 | 8.9* | 0 | . | -5 | -1
CC(=O)C(Cl)C(=O)Nc1ccccc1 (stereo not drawn) | . | . | 8.5* | -1 | 5 | -14 | 0
CCNC(=O)OCCN1C(=O)CCC12CCC(c1ccc(Cl)cc1)CC2 (stereo not drawn) | . | . | -3 | . | . | . | .
CC(C)n1cnc2cc(NC(=O)c3ccco3)ccc21 | 0 | 14 | 9.6* | -1 | . | 13* | 9.6*
COc1ccc(N2C(=O)c3n[nH]c(C(C)C)c3C2c2ccccc2)cc1 (stereo not drawn) | . | . | -1 | . | . | . | .
Fc1cccc(C2NN=C(c3ccccc3)S2)c1 (stereo not drawn) | 0 | 17 | 12* | -1 | . | 14* | 13*
C#Cc1cccc(OCC(C)CN2CCC(C(O)(c3ccccc3)c3ccccc3)CC2)c1 (stereo not drawn) | . | . | -5 | . | . | . | .
Cc1occc1C(=O)N/N=C/c1cnn(C)c1C | 0 | 14 | 8.8* | -1 | 1 | 4 | 5
CCC(C(=O)Nc1ccccc1N1CCCC1)c1cccc(C)c1 (stereo not drawn) | . | . | -3 | . | . | . | .
COC(=O)CNC(=O)COC(=O)c1ccc(OC)c([N+](=O)[O-])c1 | 0 | 0 | 9.1* | -1 | . | -1 | -1
COc1ccc(OCC(O)CN2CCC(CN3C(=O)c4cccc5cccc(c45)C3=O)CC2)cc1 (stereo not drawn) | 0 | 0 | 11* | 0 | -14 | 2 | 2
SMILES | Efflux pump mplx | AHR act | SMARCA2 activ | TbMetRS inhib | H9c2 TAG inh | SMARCA2 act conf | VP16 Luc act
Cc1cccc(NC(=O)CSc2nc3nc4c(cc3c(=O)n2-c2ccccc2)CCCC4)c1 | 0 | 10 | 2 | -1 | . | . | .
O=C(Nc1nc2c(s1)C(=O)CCC2)c1ccccc1 | 0 | 2 | 8.3* | -1 | . | 9.7* | 12*
COc1ccccc1NS(=O)(=O)c1cccc(NC(=O)c2cc3ccccc3oc2=O)c1 | 0 | 5 | 8.1* | 0 | . | 4 | 9.5*
CCCCNC(=O)N1CCC(CCC(=O)N(C)Cc2ccccc2)CC1 | 0 | -2 | 2 | 0 | 11 | . | .
Cc1ccc(Cl)cc1Nc1nc(-c2sc(NC(=O)c3ccco3)nc2C)cs1 | . | 28 | 4 | -1 | 9 | . | .
CCOC(=O)N1CCN(C(=O)c2ccc3c(c2)sc2nc(-c4ccc(OC)cc4)cn23)CC1 | 0 | -3 | 5 | 0 | . | . | .
NC1=NC(=Nc2cccc(S(N)(=O)=O)c2)c2ccccc21 | 0 | 2 | 5 | 0 | 5 | . | .
CC1CCC2(CC1)CCN(CCCOC(=O)Nc1ccc3c(c1)OCO3)C2=O (stereo not drawn) | . | . | -2 | . | . | . | .
CC1CCC(NC(=O)c2cccn2C)CC1 (stereo not drawn) | . | . | 8.8* | 0 | 22 | 11* | 11*
N=c1n(CCN2CCCCC2)c2ccccc2n1CC(O)c1ccc(Cl)c(Cl)c1 (stereo not drawn) | 0 | -1 | 1 | 0 | . | . | .
CCOC(=O)C1=C(C)N=c2s/c(=C/c3ccc(OCC(=O)O)cc3)c(=O)n2C1c1cc(OC)c(OC)c(OC)c1 (stereo not drawn) | 0 | -1 | 9.1* | -1 | 7 | -2 | 1
N[C@H](C(=O)N[C@@H](Cc1ccccc1)C(=O)N1CCC2CCN(S(=O)(=O)c3ccccc3)CC21)c1ccccc1 (stereo partly drawn) | . | . | 2 | . | . | . | .
O=C(Nc1cccnc1)c1cc(-c2ccccc2)on1 | 0 | 4 | -4 | 0 | 10 | . | .
O=C(COC(=O)c1cccc(O)c1)c1ccccc1 | 0 | -4 | 8.5* | 0 | -14 | 13* | 4
N#C/C(=C/c1cc[nH]c1)C(N)=S | 0 | 9 | 8.6* | 0 | 12 | -4 | 1
O=C(NCCc1c[nH]c2ccccc12)OCc1cn(Cc2ccc(F)c(F)c2)nn1 | . | . | -2 | . | . | . | .
CCOc1ccc(N2C(=O)CC(SCCN)C2=O)cc1 (stereo not drawn) | 0 | 3 | 14* | -1 | 5 | 7.8* | 9.6*
COC[C@H]1O[C@]2(c3ccccc3)CO[C@H]1[C@@H](/C=C/c1ccccc1)C2 | . | . | -3 | . | . | . | .
Nc1nccnc1C(=O)N/N=C/c1ccco1 | 0 | 3 | 9.6* | -1 | 1 | 2 | 3
Clc1ccccc1C1=CC(c2ccco2)n2nnnc2N1 (stereo not drawn) | 0 | 2 | 0 | 0 | 18 | . | .
O=C(OCCc1ccccn1)c1cccc([N+](=O)[O-])c1 | . | . | 8.2* | 0 | 20 | 3 | 3
COc1ccc(-n2c(SCc3cccc4ccccc34)nnc2-c2ccccc2)cc1 | . | . | -6 | . | . | . | .
CCCCCCCCN1C(=O)[C@@H](CC(=O)NCC23CC4CC(CC(C4)C2)C3)C[C@@]2(C(=O)OC)C1=C[C@H](C(C)C)O[C@@H]2C1CC1 | . | . | -1 | . | . | . | .

Bioassay records from PubChem BioAssay.
